The RNAGym collection of RNA variant scans (doi:10.1101/gad.245936.114)
Fewer inactive variants are shown than the library holds.

B1: tRNA (parent)
chain: CUCUCGGUAGCCAAGUUGGUUUAAGGCGCAAGACUUUAAUUUAUCACUACGAAAUCUUGAGAUCGGGCGUUCGACUCGCCCCCGGGAGAUUUUUUCCUCGAGCAA

Variants of: B1
Assay: nonsense suppression (GFP-seq) (ratio to wild type); higher = more function; SUP4oc tRNA, yeast GFP reporter sort-seq
Outline: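 Nonsense suppression (GFPSEQ) is the median GFP/RFP ratio of each sorting bin, weighted by the variant's estimated share of cells in that bin and expressed relative to the unmutated parent tRNA. Yeast strains carried genome-integrated variants of an ochre-suppressor tRNA from a library with ~3% random mutations, plus a galactose-driven GFP ochre reporter and RFP, and were grown in raffinose/galactose medium containing 80 mg/L adenine. Cells were sorted into GFP/RFP bins, each bin was Illumina-sequenced (phred ≥30), and variants were kept only with ≥100 reads and ≥30 cells.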

Variant | nonsense suppression
A23C A24C A31C | ≤ 0.026
A23U G25U G69C | ≤ 0.026
U22C A30C G32U C82G | ≤ 0.026
U22C G73A C80U | 0.0265
A23C A30U C34G U70C C72G | ≤ 0.026
U22C G26A U57G | ≤ 0.026
A23U U55C A60C G69U G85C | ≤ 0.026
A23U C80G | ≤ 0.026
U22C G61U U63C | 0.17
A24C A60U | 1.07
A24C A60G | 0.258
A24C A60C | 0.0269
A23G U55C | 0.0273
A23G U55G | ≤ 0.026
A23C U58G C64G | ≤ 0.026
A23U A30U | 0.0282
A23C U76G G88A | ≤ 0.026
U22C U58G | ≤ 0.026
A24C C72U G84A | ≤ 0.026
A24C C75G | 1.11
A24C C75U | 1.18

Variant | nonsense suppression
U22A G86U | 0.033
A23G G59C C64G C77U G78A | ≤ 0.026
U22C A60C G61A | 0.176
A23G A31G | 0.0446
U22A U76A | 0.0747
U22A U76C | 0.967
U22G C29U G32A | ≤ 0.026
A23G U63A | 0.0418
A23G U63G | ≤ 0.026
A23G A24C | 0.156
A23G G59C | ≤ 0.026
A23G G69C | ≤ 0.026
A23U G67A | ≤ 0.026
U22C A54U | 1.05
U22C A54C | 1.2
U22A U55C | 0.377
A23C A30G C81A A87G | ≤ 0.026
A23C U76G | ≤ 0.026
A23G G85U | 0.0779
U22C A24U C29U A30G | 0.0731
A23G G73A | 0.0291

Variant | nonsense suppression
A23G G73C | ≤ 0.026
A23G C29U | 0.142
A24C | 1.13
A24C A89C | 0.0925
U22G G28U A62U G73U | ≤ 0.026
A23G G78U | 0.0956
A23G G78A | 0.0355
U22C C56U | 0.0509
A23G C34A | ≤ 0.026
U22C A87G | 0.724
U22G A30G | 0.781
U22G A30U | 0.184
A23G A30U | 0.0397
U22C C68U | 1.16
A23U A31G A33G G67C | ≤ 0.026
U22G C29U | 1.15
U22C G59C | ≤ 0.026
A24C C72G | 0.0618
A24C C72U | 0.0288
U22G G25U G66U | ≤ 0.026
U22A G65A | 0.12

Variant | nonsense suppression
U22G C82U | 0.913
A23G C56G G65A U71G | ≤ 0.026
U22C A30U C83A | ≤ 0.026
U22C G73A | 0.848
A23U C29G | ≤ 0.026
A23U C29U | 0.112
U22G A54G G73A | ≤ 0.026
A23U G32U U63G C68A U70A A74C | ≤ 0.026
A24C C81U | 0.2
U22G U63A | 0.939
U22G U63C | 0.868
U22G A54U G88U | ≤ 0.026
U22C G25C G32C A62C C64G | ≤ 0.026
A23U G32C U57C C81A | ≤ 0.026
U22G A24C | 0.817
U22G C34A G85A | ≤ 0.026
U22G C68G | ≤ 0.026
A23G A33C G66A | ≤ 0.026
A24C A87U | 0.0833
A24C A87G | 0.479
